Measured values as given in ChEMBL document CHEMBL2424560, “Structure- and reactivity-based development of covalent inhibitors of the activating and gatekeeper mutant forms of the epidermal growth factor receptor (EGFR)” (J Med Chem, 2013).
Calls of active or inactive are those of the source. The rule behind the calls is not given here.

Tests used:
[1] = target: Epidermal growth factor receptor (Homo sapiens, UniProt P00533, L858R/T790M); assay type: cell-based, NCI-H1975
NCI-H1975 [2] = experiment: Selectivity ratio of IC50 for EGFR L858R/[…] double mutant phosphorylation in human NCI-H1975 cells to IC50 for human recombinant N-terminal GST-tagged EGFR L858R/[…] double mutant; assay type: cell-based
Homo sapiens [3] = organism: Homo sapiens; experiment: Selectivity ratio of IC50 for wild type human EGFR to IC50 for human recombinant N-terminal GST-tagged EGFR L858R/[…] double mutant
[4] = target: T1, Epidermal growth factor receptor (Homo sapiens, UniProt P00533); experiment: Inhibition of wild type human EGFR after 50 mins by HTRF assay
T1 sequence (P00533 whole entry): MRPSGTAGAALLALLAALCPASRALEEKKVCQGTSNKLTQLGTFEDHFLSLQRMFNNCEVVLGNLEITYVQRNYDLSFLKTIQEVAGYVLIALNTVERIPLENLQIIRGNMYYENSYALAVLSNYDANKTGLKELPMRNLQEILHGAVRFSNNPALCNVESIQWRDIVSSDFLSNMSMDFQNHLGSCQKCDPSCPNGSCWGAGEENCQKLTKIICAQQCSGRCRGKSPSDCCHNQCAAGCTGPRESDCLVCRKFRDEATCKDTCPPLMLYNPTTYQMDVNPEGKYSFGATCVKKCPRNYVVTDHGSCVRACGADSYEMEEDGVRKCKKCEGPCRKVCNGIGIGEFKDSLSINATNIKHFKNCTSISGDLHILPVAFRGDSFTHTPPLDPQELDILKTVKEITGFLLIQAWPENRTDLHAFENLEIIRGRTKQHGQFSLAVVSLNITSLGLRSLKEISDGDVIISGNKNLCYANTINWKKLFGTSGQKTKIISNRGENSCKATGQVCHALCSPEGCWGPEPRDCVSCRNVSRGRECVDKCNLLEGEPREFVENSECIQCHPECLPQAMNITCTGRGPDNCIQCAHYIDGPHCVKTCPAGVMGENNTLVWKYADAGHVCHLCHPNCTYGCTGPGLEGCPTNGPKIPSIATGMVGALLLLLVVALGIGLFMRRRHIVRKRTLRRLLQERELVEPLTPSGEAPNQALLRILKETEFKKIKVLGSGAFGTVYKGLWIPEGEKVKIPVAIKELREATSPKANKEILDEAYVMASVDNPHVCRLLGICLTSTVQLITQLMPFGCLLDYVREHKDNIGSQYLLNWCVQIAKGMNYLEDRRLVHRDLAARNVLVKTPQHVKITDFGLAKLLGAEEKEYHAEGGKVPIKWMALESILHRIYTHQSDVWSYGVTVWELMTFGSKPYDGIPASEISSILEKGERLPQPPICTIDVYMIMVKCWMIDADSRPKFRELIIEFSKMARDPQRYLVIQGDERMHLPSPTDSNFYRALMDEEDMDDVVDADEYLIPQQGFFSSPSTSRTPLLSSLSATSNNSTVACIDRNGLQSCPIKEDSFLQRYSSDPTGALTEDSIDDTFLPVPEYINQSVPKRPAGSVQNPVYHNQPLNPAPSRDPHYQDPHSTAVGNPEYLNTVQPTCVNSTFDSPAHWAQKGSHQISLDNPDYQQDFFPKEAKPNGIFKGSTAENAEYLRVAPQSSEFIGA

[5] = (§1) Inhibition of human recombinant N-terminal GST-tagged EGFR L858R/[…] double mutant after 50 mins by HTRF assay
Homo sapiens [6] = organism: Homo sapiens; experiment: as §1
[7] = Lipophilicity, log D of the compound at pH 7.4; assay type: physicochemical; conditions: buffer
[8] = target: T1, Epidermal growth factor receptor; assay type: cell-based, LoVo
[9] = target: Epidermal growth factor receptor (Homo sapiens, UniProt P00533, EX19DEL); assay type: cell-based, PC-9
Chain of Epidermal growth factor receptor (Homo sapiens, UniProt P00533, EX19DEL) (P00533 whole entry, looked up, stated change not applied): as the sequence (P00533 whole entry) above

[10] = Half life in phosphate buffer at pH 7.4 at 50 uM by LC-MS analysis in presence of glutathione; assay type: physicochemical; conditions: phosphate buffer with glutathione
[11] = Aqueous solubility of the compound; assay type: physicochemical; conditions: buffer
[12] = target: Maternal embryonic leucine zipper kinase (Homo sapiens) (UniProt Q14680); experiment: Inhibition of MELK (unknown origin) at 1 uM relative to control
Chain of Maternal embryonic leucine zipper kinase (Homo sapiens) (Q14680 whole entry, looked up): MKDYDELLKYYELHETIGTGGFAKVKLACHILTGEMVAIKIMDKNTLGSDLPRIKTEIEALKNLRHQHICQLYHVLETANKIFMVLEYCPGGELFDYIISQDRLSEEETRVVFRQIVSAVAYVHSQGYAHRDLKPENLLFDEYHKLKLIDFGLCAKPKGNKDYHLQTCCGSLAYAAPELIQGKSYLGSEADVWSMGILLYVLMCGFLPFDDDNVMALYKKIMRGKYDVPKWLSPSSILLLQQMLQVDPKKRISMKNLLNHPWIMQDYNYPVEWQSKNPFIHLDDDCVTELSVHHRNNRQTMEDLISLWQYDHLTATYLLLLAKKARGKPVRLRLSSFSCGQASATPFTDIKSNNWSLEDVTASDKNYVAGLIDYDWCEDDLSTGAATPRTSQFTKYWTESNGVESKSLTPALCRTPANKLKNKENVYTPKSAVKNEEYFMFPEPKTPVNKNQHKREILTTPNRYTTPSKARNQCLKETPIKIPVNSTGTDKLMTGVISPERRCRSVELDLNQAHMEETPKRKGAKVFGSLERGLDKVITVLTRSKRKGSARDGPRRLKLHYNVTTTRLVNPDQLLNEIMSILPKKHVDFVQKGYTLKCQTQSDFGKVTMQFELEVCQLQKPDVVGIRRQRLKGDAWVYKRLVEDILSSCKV
Outline: (§2)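 Broad panel of >70 kinases run as biochemical assays at University of Dundee, compound tested at 1 μM; percent inhibition relative to control.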

[13] = target: Tyrosine-protein kinase BTK (Homo sapiens) (UniProt Q06187); experiment: Inhibition of BTK (unknown origin) at 1 uM relative to control
Outline: as §2

[14] = target: Myosin light chain kinase, smooth muscle (Homo sapiens) (UniProt Q15746); experiment: Inhibition of smMLCK (unknown origin) at 1 uM relative to control
Outline: as §2

[15] = target: Mitogen-activated protein kinase kinase kinase 11 (Homo sapiens) (UniProt Q16584); experiment: Inhibition of MAP3K11 (unknown origin) at 1 uM relative to control
Outline: as §2

[16] = target: Vascular endothelial growth factor receptor 1 (Homo sapiens) (UniProt P17948); experiment: Inhibition of FLT1 (unknown origin) at 1 uM relative to control
Outline: as §2

[17] = target: T2, Lymphokine-activated killer T-cell-originated protein kinase (Homo sapiens) (UniProt Q96KB5); experiment: Inhibition of PBK (unknown origin) at 1 uM relative to control
T2 sequence (whole entry): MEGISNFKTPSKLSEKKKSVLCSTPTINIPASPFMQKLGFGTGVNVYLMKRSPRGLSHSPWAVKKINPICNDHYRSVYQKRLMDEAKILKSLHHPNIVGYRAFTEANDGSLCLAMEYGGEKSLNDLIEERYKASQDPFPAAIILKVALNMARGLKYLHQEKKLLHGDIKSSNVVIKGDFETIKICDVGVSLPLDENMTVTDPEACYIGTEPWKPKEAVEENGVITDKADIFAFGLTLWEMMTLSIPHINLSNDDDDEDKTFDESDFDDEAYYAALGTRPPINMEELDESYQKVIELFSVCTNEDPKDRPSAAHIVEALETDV
Outline: as §2

[18] = target: Serine/threonine-protein kinase Chk2 (Homo sapiens) (UniProt O96017); experiment: Inhibition of CHK2 (unknown origin) at 1 uM relative to control
Chain of Serine/threonine-protein kinase Chk2 (Homo sapiens) (O96017 whole entry): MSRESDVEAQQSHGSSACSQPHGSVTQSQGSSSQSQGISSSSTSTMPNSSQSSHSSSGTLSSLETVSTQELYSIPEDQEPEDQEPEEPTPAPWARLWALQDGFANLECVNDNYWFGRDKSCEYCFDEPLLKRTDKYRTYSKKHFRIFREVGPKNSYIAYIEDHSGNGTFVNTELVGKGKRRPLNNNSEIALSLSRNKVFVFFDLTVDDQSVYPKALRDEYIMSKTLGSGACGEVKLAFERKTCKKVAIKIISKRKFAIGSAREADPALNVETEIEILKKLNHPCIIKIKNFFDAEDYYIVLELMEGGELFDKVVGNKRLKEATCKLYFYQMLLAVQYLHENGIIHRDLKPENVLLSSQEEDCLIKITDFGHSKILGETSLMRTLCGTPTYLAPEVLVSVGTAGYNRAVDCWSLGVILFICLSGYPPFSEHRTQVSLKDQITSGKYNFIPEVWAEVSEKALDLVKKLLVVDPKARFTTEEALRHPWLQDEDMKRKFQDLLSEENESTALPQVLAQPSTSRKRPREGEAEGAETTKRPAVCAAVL
Outline: as §2

[19] = target: Calcium/calmodulin-dependent protein kinase kinase 2 (Homo sapiens) (UniProt Q96RR4); experiment: Inhibition of CAMKKbeta (unknown origin) at 1 uM relative to control
Outline: as §2

[20] = target: Insulin receptor (Homo sapiens) (UniProt P06213); experiment: Inhibition of insulin receptor (unknown origin) at 1 uM relative to control
Outline: as §2

[21] = target: Insulin-like growth factor 1 receptor (Homo sapiens) (UniProt P08069); experiment: Inhibition of IGF1R (unknown origin) at 1 uM relative to control
Outline: as §2

A-431 = experiment: Antitumor activity against wild type human A431 cells xenografted in SCID mouse assessed as tumor growth inhibition at 60 mg/kg/day, po after 7 days relative to vehicle-treated control; assay type: functional; conditions: read-out: TGI
PC-9 = experiment: Antitumor activity against human PC9 cells harboring EGFR exon 19 deletion activating mutant xenografted in SCID mouse assessed as tumor growth inhibition at 60 mg/kg/day, po after 7 days relative to vehicle-treated control; assay type: functional; conditions: read-out: TGI
NCI-H1975 [22] = experiment: Antitumor activity against human NCI-H1975 cells harboring EGFR L858R/[…] double mutant xenografted in SCID mouse assessed as tumor growth inhibition at 60 mg/kg/day, po after 7 days relative to vehicle-treated control; assay type: functional; conditions: read-out: TGI

Chain of Epidermal growth factor receptor (Homo sapiens, UniProt P00533, L858R/T790M) (P00533 25-1210 T790M/L858R limits assumed): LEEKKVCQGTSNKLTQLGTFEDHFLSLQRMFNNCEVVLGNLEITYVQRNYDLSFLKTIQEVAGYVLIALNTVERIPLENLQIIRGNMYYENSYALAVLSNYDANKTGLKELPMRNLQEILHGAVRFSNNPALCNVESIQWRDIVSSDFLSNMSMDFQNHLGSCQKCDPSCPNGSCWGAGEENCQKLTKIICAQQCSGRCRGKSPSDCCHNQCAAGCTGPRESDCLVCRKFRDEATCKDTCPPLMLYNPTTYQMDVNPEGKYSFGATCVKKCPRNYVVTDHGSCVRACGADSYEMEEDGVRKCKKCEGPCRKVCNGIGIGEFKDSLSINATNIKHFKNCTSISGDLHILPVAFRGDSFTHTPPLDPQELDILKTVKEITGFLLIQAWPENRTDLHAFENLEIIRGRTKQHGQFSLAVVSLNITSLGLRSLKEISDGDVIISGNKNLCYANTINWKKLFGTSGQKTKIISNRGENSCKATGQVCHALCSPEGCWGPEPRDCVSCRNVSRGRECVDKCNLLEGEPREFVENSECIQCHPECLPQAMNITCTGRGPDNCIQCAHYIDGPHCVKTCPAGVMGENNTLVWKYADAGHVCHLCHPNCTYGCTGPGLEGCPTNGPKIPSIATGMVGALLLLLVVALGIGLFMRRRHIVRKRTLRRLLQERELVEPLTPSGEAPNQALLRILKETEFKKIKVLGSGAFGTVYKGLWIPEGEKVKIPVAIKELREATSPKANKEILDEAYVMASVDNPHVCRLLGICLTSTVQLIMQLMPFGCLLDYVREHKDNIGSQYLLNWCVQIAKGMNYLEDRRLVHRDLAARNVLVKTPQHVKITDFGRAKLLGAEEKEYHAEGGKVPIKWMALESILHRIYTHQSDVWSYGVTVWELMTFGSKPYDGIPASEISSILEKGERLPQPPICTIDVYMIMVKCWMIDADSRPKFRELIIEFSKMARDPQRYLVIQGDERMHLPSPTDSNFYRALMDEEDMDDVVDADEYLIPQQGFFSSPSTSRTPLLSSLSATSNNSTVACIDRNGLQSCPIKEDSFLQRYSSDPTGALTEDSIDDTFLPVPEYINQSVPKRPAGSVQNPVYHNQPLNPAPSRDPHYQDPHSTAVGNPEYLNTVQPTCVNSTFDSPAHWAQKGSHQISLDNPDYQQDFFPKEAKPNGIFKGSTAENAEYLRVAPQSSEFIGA

Compound | IC50 [1] | IC50 [5] | IC50 [8] | IC50 [9] | also measured
COc1cc(N2CCN(C(C)=O)CC2)ccc1Nc1ncc(Cl)c(-c2c[nH]c3ccccc23)n1 | 770 nM | 9 nM | – | – | Ratio IC50 (NCI-H1975 [2]): 90; Ratio IC50 (Homo sapiens [3]): 88; IC50 [4]: 790 nM
COc1cc2ncnc(Nc3ccc(F)c(Cl)c3)c2cc1NC(=O)/C=C/CN1CCCCC1 | – | – | – | – | inhibition (Homo sapiens [6]): Active
COc1ccc(NC(=O)CCCN(C)C)cc1Nc1ncc(Cl)c(-c2cnn3ccccc23)n1 | 2300 nM | 18 nM | – | – | –
COc1ccc(NC(=O)/C=C/CN(C)C)cc1Nc1ncc(C)c(-c2cnn3ccccc23)n1 | 290 nM | – | 24000 nM | 250 nM | –
C=CC(=O)Nc1ccc(Nc2ncc(Cl)c(-c3c[nH]c4ccccc34)n2)cc1 | 12900 nM | 320 nM | > 30000 nM | 19000 nM | –
CN(C)C/C=C/C(=O)Nc1cc2c(Nc3ccc(F)c(Cl)c3)ncnc2cc1O[C@H]1CCOC1 [AFATINIB] | – | – | – | – | half-life at 50 µM [10]: 25 min
C=CC(=O)Nc1cccc(Nc2ncc(Cl)c(-c3c[nH]c4ccccc34)n2)c1 | 81 nM | 53 nM | 3500 nM | 270 nM | logD [7]: > 4.3
COc1ccc(NC(=O)/C=C/CN(C)C)cc1Nc1ncc(Cl)c(-c2c[nH]c3ccccc23)n1 | 53 nM | – | 1550 nM | 85 nM | –
COc1ccc(NC(=O)CC#N)cc1Nc1ncc(Cl)c(-c2c[nH]c3ccccc23)n1 | 2800 nM | 65 nM | > 30000 nM | 1800 nM | –
C=CC(=O)Nc1cc2c(Nc3ccc(F)c(Cl)c3)ncnc2cc1OCCCN1CCOCC1 | – | – | – | – | inhibition (Homo sapiens [6]): Active
C=CC(=O)Nc1ccccc1 | – | – | – | – | solubility [11]: soluble
COc1ccc(NC(=O)/C=C/CN(C)C)cc1Nc1ncc(Cl)c(-c2cnn3ccccc23)n1 | – | – | – | – | inhibition [12]: > 75%; inhibition [13]: > 75%; inhibition [14]: > 75%; inhibition [15]: > 75%; inhibition [16]: > 75%; inhibition [17]: > 75%; inhibition [18]: > 75%; inhibition [19]: > 75%; inhibition [20]: > 75%; inhibition [21]: > 75%; inhibition in vivo at 60 mg/kg/day (A-431): 46%; inhibition in vivo at 60 mg/kg/day (PC-9): 134%; inhibition in vivo at 60 mg/kg/day (NCI-H1975 [22]): 105%
COc1ccc(NC(=O)/C=C/CN(C)C)cc1Nc1ncc([S+](C)[O-])c(-c2cnn3ccccc23)n1 (centres undefined) | 15200 nM | – | > 30000 nM | 1300 nM | logD [7]: 1.3
C=CC(=O)N1CCc2cc(OC)c(Nc3ncc(Cl)c(-c4c[nH]c5ccccc45)n3)cc21 | 2100 nM | 52 nM | > 30000 nM | 2800 nM | –
C=CC(=O)Nc1ccc(OC)c(Nc2ncc(Cl)c(-c3c[nH]c4ccccc34)n2)c1 | 22 nM | 6.3 nM | 550 nM | 29 nM | logD [7]: > 4.3

More lines, main results first:

IC50 [1] | IC50 [5] | IC50 [8] | IC50 [9] | Compound | also measured
68 nM | – | 1300 nM | 17 nM | C=CC(=O)Nc1cc(Nc2nccc(-c3c[nH]c4ccccc34)n2)c(OC)cc1N1CCN(C)CC1 | logD [7]: 3.4
– | – | – | 23 nM | C=CC(=O)Nc1cc(Nc2ncc(Cl)c(-c3c[nH]c4ccccc34)n2)c(OC)cc1N1CCN(C)CC1 | –
220 nM | – | 19000 nM | 380 nM | COc1ccc(NC(=O)/C=C/CN(C)C)cc1Nc1ncc(F)c(-c2cnn3ccccc23)n1 | logD [7]: 3.3
33 nM | – | 12800 nM | 150 nM | C=CC(=O)Nc1ccc(OC)c(Nc2ncc(Cl)c(-c3cnn4ccccc34)n2)c1 | logD [7]: > 4.3
250 nM | – | 20000 nM | 390 nM | COc1ccc(NC(=O)/C=C/CN(C)C)cc1Nc1nccc(-c2cnn3ccccc23)n1 | –
– | – | 19000 nM | 140 nM | C=CC(=O)Nc1cc(Nc2nccc(-c3cnn4ccccc34)n2)c(OC)cc1N1CCN(C)CC1 | –
